Screening results: PubChem, The Scripps Research Institute Molecular Screening Center
Most compounds without a hit are left out; they make up all but 2.6% or so of the library.
TCR CD3 inh – inhibitors of human TCR-CD3 interaction, primary screen, biochemical, fluorescence, TAMRA-labeled TCR probe; inhibition, % at 9.4 µM; 0.37% of 360,000 active; AID 651800, 2012; in the data active = inhibition above about 19%;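 also: recombinant mutant TCR 2C K166C tagged with TAMRA read by polarization; 0% = receptor in buffer alone and 100% = receptor with positive control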
mABHD4 FP – ABHD4 inhibitors, primary screen, biochemical, fluorescence polarization, mouse; (Lyso)-N-acylphosphatidylethanolamine lipase (Mus musculus), Q8VD66; purified mABHD4, FP-Rh probe fluorescence polarization; inhibition, % at 8.92 µM; 0.54% of 370,000 active;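 active = inhibition exceeding the mean over every tested compound plus 3 SD, cut at about 30% in these data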;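 also: 0% = plate median of compound wells and 100% = S159A mutant with DMSO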
Target sequence (Q8VD66 whole entry, looked up): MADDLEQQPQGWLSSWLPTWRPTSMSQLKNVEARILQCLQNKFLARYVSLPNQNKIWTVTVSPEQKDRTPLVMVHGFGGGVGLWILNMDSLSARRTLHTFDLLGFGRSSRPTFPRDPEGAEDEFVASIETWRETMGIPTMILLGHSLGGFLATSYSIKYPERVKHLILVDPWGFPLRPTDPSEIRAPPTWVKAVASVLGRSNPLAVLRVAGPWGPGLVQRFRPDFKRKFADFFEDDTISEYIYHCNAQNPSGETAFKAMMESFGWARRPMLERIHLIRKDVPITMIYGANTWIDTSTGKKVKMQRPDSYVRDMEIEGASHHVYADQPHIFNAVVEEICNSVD
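Assay system: wild-type mouse ABHD4 protein; compound: single nominal dose of 8.92 µM, 0.89% DMSO final; schedule: 45 min + 60 min at 25 °C; measured by: FP readout, ex 525 nm / em 598 nm; evaluation: % inhibition of FP-Rh probe binding versus controls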
HTRA1 inhibitor – HTRA1 serine protease inhibitors, primary screen, biochemical, fluorescence polarization, HTS. 0.5% of 340,000 active. inhibition, % at 5.96 µM. recombinant HTRA1, FP-rhodamine activity-based probe. Q92743; in the data active = inhibition above about 36%;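 also: 0% = enzyme with DMSO and 100% = wells lacking enzyme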
SIAE inh – human SIAE inhibitors, primary screen, biochemical, fluorescence polarization, FP-Rh probe, 1536-well HTS; Sialate O-acetylesterase (Homo sapiens), Q9HAT2; AID 1053197, 2014; SIAE FP-Rh probe binding; inhibition, % at 9.66 µM; 0.69% of 370,000 active;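 active = inhibition above a cutoff: mean of compounds within the control limits plus 3 SD of those, cut at about 17% in these data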;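 also: 0% = plate median of compound wells and 100% = probe without SIAE protein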
PRMT1 FP inh – PRMT1 methyltransferase inhibitors, primary screen, biochemical, fluorescence polarization | inhibition, % at 2.79 µM | Protein arginine N-methyltransferase 1 (Homo sapiens), Q99873 | recombinant PRMT1, activity-based probe fluorescence polarization | AID 652257, 2013 | 1.3% of 370,000 active;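 active = inhibition above about 21% made by adding two undisclosed values, limit read from the data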
SIAE inh conf – human SIAE inhibitors, retest, confirmation, biochemical, fluorescence polarization, FP-Rh probe, triplicate; shares compounds with SIAE inh; SIAE FP-Rh activity-based probe; inhibition, % at 9.66 µM; 13% of 2,300 active; AID 1117263, 2014;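 active = mean inhibition of the replicates above the hit cutoff set in the primary screen, cut at about 17% in these data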;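 also: 0% = SIAE with DMSO and probe and 100% = probe without SIAE; inhibitors lower polarization as more probe stays unbound to SIAE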
The depositor's hits bear a star.

Screening O=C(NCC1CCCCC1)c1cc(S(=O)(=O)N2CCOCC2)ccc1F returned TCR CD3 inh -3, mABHD4 FP 2, HTRA1 inhibitor 6, SIAE inh 79*, PRMT1 FP inh 2 and SIAE inh conf -2.
Screening CN(C)C(=O)N1CCN(C(=O)[C@H](CCc2ccccc2)NC(=O)[C@H]2O[C@@H](n3cnc4c(N)ncnc43)[C@H](O)[C@@H]2O)CC1 returned TCR CD3 inh 4, mABHD4 FP 3, SIAE inh 36*, PRMT1 FP inh -2 and SIAE inh conf 43*.
For CC(C)OC(=O)c1sc2nc(-c3ccccc3)ccc2c1N the results were TCR CD3 inh -6, mABHD4 FP 0, HTRA1 inhibitor -16, SIAE inh -5 and PRMT1 FP inh 10.
For CCOC(=O)CCc1n[nH]c(=O)[nH]c1=O the results were TCR CD3 inh -3, mABHD4 FP 0, HTRA1 inhibitor 3, SIAE inh 5 and PRMT1 FP inh -2.
O=C(N/N=C/c1c(O)ccc2ccccc12)c1[nH]ncc1Br was read as TCR CD3 inh 11, mABHD4 FP 17, HTRA1 inhibitor 33, SIAE inh 19*, PRMT1 FP inh 0 and SIAE inh conf -5.
Screening COC(=O)c1cc(-c2ccc(-c3ccccc3)c(F)c2)c(=O)n2c1CCC2 returned mABHD4 FP 2, SIAE inh -6 and PRMT1 FP inh 0.
`C/C=C/C(=O)N1CCC(C(=O)NC2CCCc3ccccc32)CC1` (stereo not given) gave mABHD4 FP 2, SIAE inh 3 and PRMT1 FP inh -1.
Screening O=C(Nc1ccc2c(c1)OCO2)c1ccc(N2CCCC2)c([N+](=O)[O-])c1 returned TCR CD3 inh 2, mABHD4 FP 7, HTRA1 inhibitor 5, SIAE inh 22*, PRMT1 FP inh 1 and SIAE inh conf 3.
Screening CCN1CCN(C(=O)/C(=C/c2ccco2)NC(=O)c2ccccc2)CC1 returned TCR CD3 inh 10, mABHD4 FP -1, HTRA1 inhibitor 12, SIAE inh 18*, PRMT1 FP inh 2 and SIAE inh conf 1.
Screening CC[C@H](CCCc1ccc(OC)cc1)CCC(=O)N1CCOCC1 returned mABHD4 FP 3, SIAE inh -4 and PRMT1 FP inh 3.
For COC(=O)CCc1nc2ccccc2[nH]c1=O the results were TCR CD3 inh -4, mABHD4 FP 1, HTRA1 inhibitor 6, SIAE inh 3 and PRMT1 FP inh 2.
For CN(C)C1=C(Cl)C(=O)N(c2ccc(Cl)c(Cl)c2)C1=O the results were TCR CD3 inh 0, mABHD4 FP 5, HTRA1 inhibitor -62, SIAE inh 19*, PRMT1 FP inh 14 and SIAE inh conf 1.
Screening Cc1cc(C)nc(/N=C(\N)Nc2ccc3c(c2)OCCO3)n1 returned TCR CD3 inh -6, mABHD4 FP 7, HTRA1 inhibitor -2, SIAE inh 18*, PRMT1 FP inh -3 and SIAE inh conf -5.
`COc1cc(CNn2c(C)n[nH]c2=S)cc(Cl)c1OCc1ccc(F)cc1` gave TCR CD3 inh 1, mABHD4 FP -2, HTRA1 inhibitor -5, SIAE inh 9 and PRMT1 FP inh 7.
For CCC(CC)c1nnc(NC(=O)CS(=O)(=O)c2ccccc2)s1 the results were TCR CD3 inh 8, mABHD4 FP 2, HTRA1 inhibitor 5, SIAE inh 26*, PRMT1 FP inh 2 and SIAE inh conf 5.
For Cc1ccc(CN2CCN(Cc3cc(=O)c4ccccc4[nH]3)CC2CCO)o1 (stereo not given) the results were TCR CD3 inh 0, mABHD4 FP 0, HTRA1 inhibitor 0, SIAE inh 17*, PRMT1 FP inh -2 and SIAE inh conf -10.
`COC(=O)[C@@H]1[C@H]2C[C@H]3c4[nH]c5ccccc5c4CCN3C[C@@H]2CC[C@@H]1O` gave TCR CD3 inh 3, mABHD4 FP -1, HTRA1 inhibitor 2, SIAE inh 8 and PRMT1 FP inh -5.
COc1cccc(NC(=O)N2CCCC2)c1 was read as TCR CD3 inh 7, mABHD4 FP 0, HTRA1 inhibitor 4, SIAE inh 19*, PRMT1 FP inh -2 and SIAE inh conf 1.
For COc1ccc(C(=O)N[C@H]2CC[C@@]34CCCN3C(=O)CCC[C@H]4[C@H]2C)cc1 the results were mABHD4 FP 0, SIAE inh -2 and PRMT1 FP inh -5.
`C[n+]1c(/C=C/c2ccc3c(c2)OCO3)ccc2ccccc21` gave TCR CD3 inh 0, mABHD4 FP 5, HTRA1 inhibitor 1, SIAE inh 0 and PRMT1 FP inh 2.
CCCCNC(=O)C1CCCN1C(=O)Nc1cc(C)cc(C)c1 (stereo not given) was read as mABHD4 FP 0, SIAE inh 1 and PRMT1 FP inh -1.
For CCCCN=C(N)NC(=O)OCc1ccccc1 the results were mABHD4 FP 0, SIAE inh -2 and PRMT1 FP inh -3.
Screening CC(=O)NNC(=O)CCn1nnc(-c2ccc(Cl)cc2)n1 returned TCR CD3 inh -2, mABHD4 FP -2, HTRA1 inhibitor -3, SIAE inh 21*, PRMT1 FP inh -3 and SIAE inh conf 5.
`Cc1[nH]c2ccccc2c1/C=N/NC(=O)c1cccc(Br)c1` gave HTRA1 inhibitor 2.
CC(C)c1ccc(NC(=S)Nc2cccc3ccccc23)cc1 was read as TCR CD3 inh 1, mABHD4 FP -1, HTRA1 inhibitor -6, SIAE inh 18*, PRMT1 FP inh 0 and SIAE inh conf 5.
Screening CC(=O)c1cccc(NC(=S)NC2CCCCC2)c1 returned TCR CD3 inh -2, mABHD4 FP 5, HTRA1 inhibitor 7, SIAE inh 19*, PRMT1 FP inh 5 and SIAE inh conf -1.
For O=C(CCCCC(=O)Sc1ccccc1)Sc1ccccc1 the results were TCR CD3 inh 3, mABHD4 FP -6, HTRA1 inhibitor -3, SIAE inh 18*, PRMT1 FP inh 10 and SIAE inh conf 4.
